# Experimental data as given in PubChem BioAssay.
# The source made the active and inactive calls.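 The calls were made as follows, unless noted: active = viability at or under a set limit in both replicates, limit being median viability minus 3 SD (cut at about 48% in these data, passing the limit was not always enough); inconclusive = at or under the limit in just one replicate; inactive = at or above the limit in both replicates.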
# Experiment: HUVEC growth inhibition – cell-based, human, primary screen (AID 575;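 active = viability at or below 30% in both replicate assays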;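 also: 100% = median of untreated cell wells with 0.1% DMSO on each plate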)
# Settings: HUVEC proliferation, CellTiter-Glo luminescence, 72 h; at 10 µM; stronger effect = lower value
# How it was run: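 Assay system: primary human umbilical vein endothelial cells / Buffer or medium: endothelial basal medium with 2% FBS plus growth supplements / Compound dosing: one dose, 10 µM final, 0.1% DMSO / Timing: 72 h treatment at 37 °C / Signal: CTG luminescence / Benchmarks: 32 DMSO-only cell-control wells (high), 32 MePR drug-control wells (low) per plate / Plate: collagen-coated 384-well format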
row,SMILES,viability
1,O=C(c1ccccc1Oc1nnnn1-c1ccccc1)N1CCOCC1,67.6% (inactive)
2,O=C(CSc1nnc(COc2ccc(Cl)cc2)o1)N1CCN(c2ccccc2)CC1,57% (inactive)
3,CCOC(=O)c1ccccc1NC(=O)Cn1cnc2c(cnn2-c2ccc(OC)cc2)c1=O,81.4% (inactive)
4,COC(=O)c1c(C)oc2ccc(NS(=O)(=O)c3cccs3)cc12,59% (inactive)
5,COc1cc2[nH]c(=O)n(CCC(=O)N3CCc4ccccc4C3)c(=O)c2cc1OC,116% (inactive)
6,CCOC(=O)c1c(NC(=O)CSc2nnc(-c3cccnc3)o2)sc(C)c1C,103% (inactive)
7,CC1CCN(C(=O)CSc2nnc(-c3ccc(S(=O)(=O)N4CCOCC4)cc3)n2C)CC1,93.7% (inactive)

# Experiment: growth inhibitors of H69AR lung tumor, primary screen, human, duplicate replicates (AID 580);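 also: 100% = mean luminescence of untreated wells and 0% = no signal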
# Settings: H69AR lung tumor cells viability, ATP luminescence, 72 h; at 10 µM; stronger effect = lower value
row,SMILES,viability
1,O=C(CS(=O)(=O)c1cn(Cc2ccc(Cl)cc2)c2ccccc12)N1CCCC1,79.3% (inactive)
2,O=c1c2cc(N3CCOCC3)ccc2[nH]c(=S)n1CCCN1CCCC1,100% (inactive)
3,CCOC(=O)c1[nH]c(C)c(C(=O)Nc2ccc(C)c(Cl)c2)c1C,28.6% (active)
4,CSc1nnc(-c2nnc(SC)n2-c2ccccc2)n1-c1ccccc1,98.3% (inactive)
5,COc1ccc(C(=O)NCc2ccccc2OC)cc1,105% (inactive)
6,CCOC(=O)c1[nH]c(C)c(C(=O)N2CCN(C(=O)c3ccco3)CC2)c1C,97.8% (inactive)
7,O=C(O)c1oc2ccccc2c1-n1cccc1,96.8% (inactive)
8,Cc1nn(-c2ccc(F)cc2)c(C)c1NS(=O)(=O)c1ccc(Cl)cc1,77% (inactive)
9,O=C(CSc1nnc(-c2ccccc2)c(-c2ccccc2)n1)N1CCOCC1,85.3% (inactive)
10,O=C(NCCCNC(=O)c1ccccn1)c1ccccn1,91.5% (inactive)
11,Cn1c(=O)c2[nH]c(NCC3CCCO3)nc2n(-c2ccccc2)c1=O (centres undefined),102% (inactive)
12,CCOC(=O)c1c(C)[nH]c(C=Nc2ccccc2)c1O,101% (inactive)
13,COc1ccc(-n2c(SCc3ccc(C#N)cc3)nnc2-c2ccccn2)cc1,96.3% (inactive)
14,O=C(O)c1ccc2c(c1)N(Cc1ccccc1F)C(=O)c1ccccc1S2=O (centres undefined),103% (inactive)
15,Cc1onc(-c2ccccc2Cl)c1C(=O)Nc1cccc(-c2cn3cccnc3n2)c1,85.6% (inactive)
16,COc1cc(OC)cc(C(=O)NCCN2CCOCC2)c1,94.1% (inactive)
17,Cn1c(=O)[nH]c(=O)c2c1nc(N1CCNCC1)n2CCOc1ccccc1,82% (inactive)
18,COc1ccc(CC(NC(C)=O)C(=O)NC2CCN(c3nc(C)cc(C)c3C#N)CC2)c(OC)c1 (centres undefined),104% (inactive)
19,C[C@H](NC(=O)NCc1cccs1)C(=O)O,93.6% (inactive)

row,SMILES,viability
1,O=C(CCS(=O)(=O)c1cc(Br)cc2c1N(C(=O)C1CC1)CC2)NCC1CCCO1 (centres undefined),81.8% (inactive)
2,CCC1CCCCN1C(=O)Cn1c(C(=O)OC)cc2sc(Cl)cc21 (centres undefined),71.4% (inactive)
3,CC(=O)c1cnc2cc(-c3ccccc3)nn2c1C,103% (inactive)
4,CCOC(=O)C1CCN(S(=O)(=O)c2cc(Cl)c(C)cc2OC)CC1,85.2% (inactive)
5,CCCN1CCN(C(=O)Cn2c(=O)oc3cc(S(=O)(=O)NCc4ccccc4)ccc32)CC1,95.3% (inactive)
6,COc1ccc(S(=O)(=O)N2CCC(C(=O)c3ccc4c(c3)OCCO4)CC2)cc1,91.5% (inactive)
7,CCCC(=O)Nc1nnc(CC(=O)OCC)s1,88.1% (inactive)
8,c1ccc(OCCCn2nnc(-c3cccnc3)n2)cc1,108% (inactive)
9,CC(=O)N1C(=O)N(C)C2C1N(C(C)=O)C(=O)N2C (centres undefined),93.5% (inactive)
10,COc1cccc(NC(=O)N2CCCC2C(=O)NC(C)C)c1 (centres undefined),99.1% (inactive)
11,c1ccc2ncc(-n3cnnn3)cc2c1,94% (inactive)
12,CC(=O)Nc1ccc(OC(=O)c2cccnc2)cc1,99.9% (inactive)
13,O=C(CN1C(=O)c2cccc3cccc1c23)N1CCN(c2ccccc2)CC1,113% (inactive)
14,CSc1ccccc1NC(=O)c1c(Br)cnn1C,101% (inactive)
15,O=C(c1ccccc1Oc1nnnn1-c1ccccc1)N1CCOCC1,79.6% (inactive)
16,O=C(CSc1nnc(COc2ccc(Cl)cc2)o1)N1CCN(c2ccccc2)CC1,90.2% (inactive)
17,CCOC(=O)c1ccccc1NC(=O)Cn1cnc2c(cnn2-c2ccc(OC)cc2)c1=O,101% (inactive)
18,COC(=O)c1c(C)oc2ccc(NS(=O)(=O)c3cccs3)cc12,78.9% (inactive)
